The record followed here is ChEMBL document CHEMBL3244421, “Antiarrhythmic activity of some N-alkylbispidinebenzamides” (J Med Chem, 1979).

Series [1] has as its system Mus musculus. Kind of series: Ratio of LD50 for CF1 mouse to ED50 for antiarrhythmic activity in CF1 mouse. The arrangement: species or system Heart.
The nature of series [2]: Toxicity in New Zealand rabbit assessed as reduction in force of left atrial contraction. The series is classed as tissue-based, Oryctolagus cuniculus, Cardiac atrium.
Series [3] in a line: Acute toxicity in ip dosed CF1 mouse. The series is classed as organism-based. To be noted: in vivo.
Series [4] relates to Mus musculus. Briefly: Antiarrhythmic activity in ip dosed CF1 mouse assessed as protection against chloroform-induced ventricular fibrillation. The format is functional. To be noted: CF1, Heart. The method in brief: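 Adult female CF1 mice; protection against ventricular fibrillation provoked by chloroform exposure, used as the first screen of antiarrhythmic activity.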

Series [5] in a line: Antiarrhythmic activity in New Zealand rabbit left atrium assessed as reduction in maximum following frequency (MFF). The series is classed as functional, Oryctolagus cuniculus, Cardiac atrium. Summed up:
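Left atria from male New Zealand white rabbits, mounted in Krebs-Henseleit buffer at 35 °C and aerated with 95% O2-5% CO2. Driven by 10-ms square-wave pulses at five times threshold voltage. Control maximum following frequency (MFF) was determined first, then MFF reduction at 1, 3, 13, 33 and 133 μM. ED25 (concentration reducing MFF to 75% of control) was estimated from dose-response curves.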

Series [6] in a line: Ratio of ED25 for reduction in force of left atrial contraction in New Zealand rabbit to ED25 for reduction in maximum following frequency in New Zealand rabbit left atrium. Also on record: species or system Oryctolagus cuniculus, Cardiac atrium.

Turning to `COc1ccc(C(=O)N2CC3CC(CN(C)C3)C2)cc1.O=C(O)/C=C/C(=O)O`, the “Ratio LD50/ED50” value with Mus musculus [1] was 5.93. For the same compound, the ED25 in series [2] was more than 400 µM; in series [5] it was 500 µM. In series [3], this compound displayed an LD50 of 463 µmol/kg. Besides, the ED50 in the series with Mus musculus [4] was 78 µmol/kg.

With `CN1CC2CC(C1)CN(C(=O)c1ccc(Cl)cc1)C2.O=C(O)/C=C/C(=O)O`, the “Ratio LD50/ED50” value in the series on Mus musculus [1] amounted to 10.89. The ED25 in series [2] worked out at 400 µM; in series [5] it was 110 µM. This compound displayed an LD50 in series [3] of 535 µmol/kg. In the series with Mus musculus [4], the median effective dose (ED50) turned out to be 49 µmol/kg. Also, the Ratio in series [6] was found to be 3.64.

Take `CCCCN1CC2CC(C1)CN(C(=O)c1ccccc1)C2.Cl`: the “Ratio LD50/ED50” value in the series on Mus musculus [1] worked out at 2.07. This compound had an LD50 in series [3] of 500 µmol/kg. Also, in the series on Mus musculus [4], the ED50 came out at 242 µmol/kg.

As for `CCCCN1CC2CC(C1)CN(C(=O)c1ccc(OC)cc1)C2.O=C(O)/C=C/C(=O)O`, the “Ratio LD50/ED50” value in the series with Mus musculus [1] is recorded as 4.6. The compound further showed an LD50 in series [3] of 488 µmol/kg. Also, the ED50 with Mus musculus [4] amounted to 106 µmol/kg.

For `COc1cc(C(=O)N2CC3CC(CN(C)C3)C2)cc(OC)c1OC.O=C(O)/C=C/C(=O)O`, in the series on Mus musculus [1], the “Ratio LD50/ED50” value was found to be 3.91. For the same compound, in series [3], the LD50 was 535 µmol/kg. For the same compound, the ED50 with Mus musculus [4] is 137 µmol/kg.

With `CN1CC2CC(C1)CN(C(=O)c1ccc(Cl)c(Cl)c1)C2.O=C(O)/C=C/C(=O)O`, the “Ratio LD50/ED50” value in the series on Mus musculus [1] is reported as 1.05. This compound also had an LD50 in series [3] of 492 µmol/kg. For the same compound, the ED50 with Mus musculus [4] worked out at 470 µmol/kg.

As for `CC(C)N(CCC(C(N)=O)(c1ccccc1)c1ccccn1)C(C)C` (stereo not given) [DISOPYRAMIDE], the “Ratio LD50/ED50” value in the series with Mus musculus [1] was determined as 5.77. Moreover, the results for the ED25 in series [2] and in series [5] were 56 µM and 18 µM, respectively. In series [3], this compound returned an LD50 of 517 µmol/kg. Besides, the ED50 in the series on Mus musculus [4] stood at 90 µmol/kg. Also, the Ratio in series [6] was determined as 3.11.

Consider `CCCCN1CC2CC(C1)CN(C(=O)c1ccc(Cl)cc1)C2.O=C(O)/C=C/C(=O)O`, for which the “Ratio LD50/ED50” value with Mus musculus [1] was determined as 3.45. For the same compound, in series [3], the LD50 was found to be 463 µmol/kg. In the series on Mus musculus [4], the 50% effective dose (ED50) was 134 µmol/kg.

On to `CCCCN1CC2CC(C1)CN(C(=O)c1ccc(Cl)c(Cl)c1)C2.O=C(O)/C=C/C(=O)O`, for which the “Ratio LD50/ED50” value in the series on Mus musculus [1] was found to be 2.71. This compound also showed an LD50 in series [3] of 605 µmol/kg. In addition, in the series with Mus musculus [4], the ED50 was 223 µmol/kg.

With `CN1CC2CC(C1)CN(C(=O)c1ccccc1)C2.O=C(O)/C=C/C(=O)O`, the “Ratio LD50/ED50” value in the series with Mus musculus [1] is given as 7.29. The ED25 in series [2] is more than 400 µM; in series [5] it was 400 µM. In series [3], this compound displayed an LD50 of 621 µmol/kg. Further, the 50% effective dose (ED50) in the series with Mus musculus [4] worked out at 85 µmol/kg.

What is called LD50 is the dose expected to kill half of the subjects tested. What is called ED50 is the dose at which the effect has come halfway, by size or by number of responders.
